Assay results from ChEMBL document CHEMBL4689842, “EUbOPEN Chemogenomics Library wave 1” (2021).

Test system: Fibroblast
Assay: Multiplex assay against human fibroblast
Type: toxicity, cell-based
Procedure, shortened: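 Cells stained live at seeding with Hoechst33342, BioTracker Green Microtubule Cytoskeleton Dye, MitoTracker Red and Annexin V Alexa Fluor 680 were imaged on a CQ1 microscope at 37°C and 5% CO2 after compound addition. Their classification by CellPathfinder machine-learning gating ran from Hoechst high-intensity objects versus normal cells, to healthy, pyknosed or fragmented nuclei among normal cells, to mitotic or apoptotic among pyknosed cells. Tubulin, mitochondrial-mass and membrane-permeability phenotypes are per cents of healthy-nucleus cells.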

[1] = 12 h, 1 µM, compound concentration 1 uM, replicate 1
[2] = 12 h, 1 µM, compound concentration 1 uM, replicate 2
[3] = 12 h, 10 µM, compound concentration 10 uM, replicate 1
[4] = 12 h, 10 µM, compound concentration 10 uM, replicate 2
[5] = 24 h, 1 µM, compound concentration 1 uM, replicate 1
[6] = 24 h, 1 µM, compound concentration 1 uM, replicate 2
[7] = 24 h, 10 µM, compound concentration 10 uM, replicate 1
[8] = 24 h, 10 µM, compound concentration 10 uM, replicate 2
[9] = 48 h, 1 µM, compound concentration 1 uM, replicate 1
[10] = 48 h, 1 µM, compound concentration 1 uM, replicate 2
[11] = 48 h, 10 µM, compound concentration 10 uM, replicate 1
[12] = 48 h, 10 µM, compound concentration 10 uM, replicate 2

Compound: CN1CCC(=C2c3ccccc3CC(=O)c3sccc32)CC1.O=C(O)/C=C/C(=O)O [KETOTIFEN FUMARATE]
- Population Apoptotic (%) [1]: 61%
- Population Fragmented Nuclei (%) [1]: 26%
- Population Healthy Nuclei (%) [1]: 41%
- Population Hoechst High Intensity Objects (%) [1]: 12%
- Population Membrane Permeable-Phenotype (%) [1]: 24%
- Population Mitochondria Different-Phenotype (%) [1]: 3%
- Population Mitotic Cells (%) [1]: 38%
- Population Normal (%) [1]: 87%
- Population Pyknosed Nuclei (%) [1]: 32%
- Population Tubulin-Different-Phenotype (%) [1]: 37%
- Total Cell Count [1]: 149
- Population Apoptotic (%) [2]: 75%
- Population Fragmented Nuclei (%) [2]: 6%
- Population Healthy Nuclei (%) [2]: 87%
- Population Hoechst High Intensity Objects (%) [2]: 5%
- Population Membrane Permeable-Phenotype (%) [2]: 10%
- Population Mitochondria Different-Phenotype (%) [2]: 12%
- Population Mitotic Cells (%) [2]: 25%
- Population Normal (%) [2]: 94%
- Population Pyknosed Nuclei (%) [2]: 6%
- Population Tubulin-Different-Phenotype (%) [2]: 9%
- Total Cell Count [2]: 56
- Population Apoptotic (%) [3]: 73%
- Population Fragmented Nuclei (%) [3]: 21%
- Population Healthy Nuclei (%) [3]: 51%
- Population Hoechst High Intensity Objects (%) [3]: 16%
- Population Membrane Permeable-Phenotype (%) [3]: 6%
- Population Mitochondria Different-Phenotype (%) [3]: 23%
- Population Mitotic Cells (%) [3]: 26%
- Population Normal (%) [3]: 83%
- Population Pyknosed Nuclei (%) [3]: 26%
- Population Tubulin-Different-Phenotype (%) [3]: 84%
- Total Cell Count [3]: 168
- Population Apoptotic (%) [4]: 33%
- Population Fragmented Nuclei (%) [4]: 2%
- Population Healthy Nuclei (%) [4]: 75%
- Population Hoechst High Intensity Objects (%) [4]: 1%
- Population Membrane Permeable-Phenotype (%) [4]: 15%
- Population Mitochondria Different-Phenotype (%) [4]: 90%
- Population Mitotic Cells (%) [4]: 66%
- Population Normal (%) [4]: 98%
- Population Pyknosed Nuclei (%) [4]: 22%
- Population Tubulin-Different-Phenotype (%) [4]: 95%
- Total Cell Count [4]: 67
- Population Apoptotic (%) [5]: 63%
- Population Fragmented Nuclei (%) [5]: 25%
- Population Healthy Nuclei (%) [5]: 45%
- Population Hoechst High Intensity Objects (%) [5]: 12%
- Population Membrane Permeable-Phenotype (%) [5]: 16%
- Population Mitochondria Different-Phenotype (%) [5]: 6%
- Population Mitotic Cells (%) [5]: 36%
- Population Normal (%) [5]: 88%
- Population Pyknosed Nuclei (%) [5]: 28%
- Population Tubulin-Different-Phenotype (%) [5]: 38%
- Total Cell Count [5]: 150
- Population Apoptotic (%) [6]: 100%
- Population Fragmented Nuclei (%) [6]: 8%
- Population Healthy Nuclei (%) [6]: 86%
- Population Hoechst High Intensity Objects (%) [6]: 7%
- Population Membrane Permeable-Phenotype (%) [6]: 9%
- Population Mitochondria Different-Phenotype (%) [6]: 10%
- Population Mitotic Cells (%) [6]: 0%
- Population Normal (%) [6]: 92%
- Population Pyknosed Nuclei (%) [6]: 5%
- Population Tubulin-Different-Phenotype (%) [6]: 4%
- Total Cell Count [6]: 64
- Population Apoptotic (%) [7]: 75%
- Population Fragmented Nuclei (%) [7]: 33%
- Population Healthy Nuclei (%) [7]: 51%
- Population Hoechst High Intensity Objects (%) [7]: 16%
- Population Membrane Permeable-Phenotype (%) [7]: 17%
- Population Mitochondria Different-Phenotype (%) [7]: 28%
- Population Mitotic Cells (%) [7]: 25%
- Population Normal (%) [7]: 83%
- Population Pyknosed Nuclei (%) [7]: 15%
- Population Tubulin-Different-Phenotype (%) [7]: 83%
- Total Cell Count [7]: 189
- Population Apoptotic (%) [8]: 59%
- Population Fragmented Nuclei (%) [8]: 6%
- Population Healthy Nuclei (%) [8]: 66%
- Population Hoechst High Intensity Objects (%) [8]: 2%
- Population Membrane Permeable-Phenotype (%) [8]: 22%
- Population Mitochondria Different-Phenotype (%) [8]: 98%
- Population Mitotic Cells (%) [8]: 40%
- Population Normal (%) [8]: 97%
- Population Pyknosed Nuclei (%) [8]: 27%
- Population Tubulin-Different-Phenotype (%) [8]: 88%
- Total Cell Count [8]: 80
- Population Apoptotic (%) [9]: 61%
- Population Fragmented Nuclei (%) [9]: 34%
- Population Healthy Nuclei (%) [9]: 52%
- Population Hoechst High Intensity Objects (%) [9]: 16%
- Population Membrane Permeable-Phenotype (%) [9]: 20%
- Population Mitochondria Different-Phenotype (%) [9]: 2%
- Population Mitotic Cells (%) [9]: 38%
- Population Normal (%) [9]: 83%
- Population Pyknosed Nuclei (%) [9]: 12%
- Population Tubulin-Different-Phenotype (%) [9]: 34%
- Total Cell Count [9]: 170
- Population Apoptotic (%) [10]: 40%
- Population Fragmented Nuclei (%) [10]: 28%
- Population Healthy Nuclei (%) [10]: 64%
- Population Hoechst High Intensity Objects (%) [10]: 10%
- Population Membrane Permeable-Phenotype (%) [10]: 18%
- Population Mitochondria Different-Phenotype (%) [10]: 0%
- Population Mitotic Cells (%) [10]: 60%
- Population Normal (%) [10]: 89%
- Population Pyknosed Nuclei (%) [10]: 6%
- Population Tubulin-Different-Phenotype (%) [10]: 32%
- Total Cell Count [10]: 86
- Population Apoptotic (%) [11]: 87%
- Population Fragmented Nuclei (%) [11]: 41%
- Population Healthy Nuclei (%) [11]: 53%
- Population Hoechst High Intensity Objects (%) [11]: 31%
- Population Membrane Permeable-Phenotype (%) [11]: 16%
- Population Mitochondria Different-Phenotype (%) [11]: 9%
- Population Mitotic Cells (%) [11]: 12%
- Population Normal (%) [11]: 68%
- Population Pyknosed Nuclei (%) [11]: 4%
- Population Tubulin-Different-Phenotype (%) [11]: 68%
- Total Cell Count [11]: 260
- Population Apoptotic (%) [12]: 0%
- Population Fragmented Nuclei (%) [12]: 34%
- Population Healthy Nuclei (%) [12]: 64%
- Population Hoechst High Intensity Objects (%) [12]: 23%
- Population Membrane Permeable-Phenotype (%) [12]: 13%
- Population Mitochondria Different-Phenotype (%) [12]: 5%
- Population Mitotic Cells (%) [12]: 100%
- Population Normal (%) [12]: 76%
- Population Pyknosed Nuclei (%) [12]: 1%
- Population Tubulin-Different-Phenotype (%) [12]: 86%
- Total Cell Count [12]: 176
